Source: ChEMBL document CHEMBL3797060, “Discovery of 5-Chloro-1-(5-chloro-2-(methylsulfonyl)benzyl)-2-imino-1,2-dihydropyridine-3-carboxamide (TAK-259) as a Novel, Selective, and Orally Active α1D Adrenoceptor Antagonist with Antiurinary Frequency Effects: Reducing Human Ether-a-go-go-Related Gene (hERG) Liabilities” (J Med Chem, 2016)

What was measured:
[1] = biological target: T1, Alpha-1D adrenergic receptor (Homo sapiens, UniProt P25100); test: Displacement of 7-methoxy-[3H]-prazosin from human alpha1D adrenergic receptor expressed in CHO-K1 cell membranes incubated for 60 mins by liquid scintillation counting analysis
T1 sequence (P25100 whole entry): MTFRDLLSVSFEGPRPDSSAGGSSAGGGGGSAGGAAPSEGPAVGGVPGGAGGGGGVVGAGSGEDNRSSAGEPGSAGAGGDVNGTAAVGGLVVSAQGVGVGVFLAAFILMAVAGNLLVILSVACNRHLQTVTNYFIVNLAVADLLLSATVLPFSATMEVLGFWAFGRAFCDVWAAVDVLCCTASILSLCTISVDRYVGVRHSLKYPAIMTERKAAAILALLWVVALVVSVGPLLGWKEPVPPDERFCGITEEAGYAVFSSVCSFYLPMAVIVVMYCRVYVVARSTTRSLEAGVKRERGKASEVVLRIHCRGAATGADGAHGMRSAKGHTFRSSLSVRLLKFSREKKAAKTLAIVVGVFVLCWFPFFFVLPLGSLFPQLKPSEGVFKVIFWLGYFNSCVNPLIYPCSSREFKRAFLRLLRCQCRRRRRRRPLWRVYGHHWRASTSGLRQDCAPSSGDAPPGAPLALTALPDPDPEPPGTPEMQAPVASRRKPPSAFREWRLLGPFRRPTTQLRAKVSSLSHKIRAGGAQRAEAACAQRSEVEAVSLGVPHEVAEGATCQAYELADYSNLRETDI
Procedure, shortened: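 CHO-K1 stable-line membranes (10 µg protein), 2.5 nmol/L ligand, Tris-HCl pH 7.5 with MgCl2, EDTA and 0.5% BSA, 12 compound concentrations, room temperature. Filtered and counted; nonspecific binding with 10 µmol/L phentolamine. IC50 by logistic regression, converted to Ki by Cheng-Prusoff with Kd 0.93 (α1A), 0.35 (α1B), 0.26 (α1D) nmol/L. Triplicate mean, 95% CI.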

hERG (KCNH2) = hERG (KCNH2) (Homo sapiens, UniProt Q12809); test: Inhibition of human ERG channel expressed in CHO cells assessed as peak tail current at 10 uM incubated for 5 mins by patch-clamp assay; assay type: cell-based; details: CHO cells expressing human ERG channel
Procedure, shortened: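 CHO cells stably expressing hERG, grown at 32 °C, 5% CO2 in Ham's F-12 with 10% FBS and 500 µg/mL Geneticin. Population patch clamp with PBS (Ca/Mg) outside, KCl/MgCl2/EGTA/HEPES pH 7.3 inside, amphotericin B perforation. Holding −80 mV, step to 40 mV 2 s, then −50 mV 2 s. Peak tail current taken before and after 5 min compound exposure, inhibition = 100 − post/pre×100, n = 3 or 4.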

[2] = Total clearance in rat at 0.1 mg/kg, iv administered via cassette dosing by LC/MS/MS analysis; assay type: ADME, organism-based; details: in vivo
Procedure, shortened: (§1)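 Cassette dosing iv at 0.1 mg/kg in DMA/1,3-butanediol (1:1) to fed rats. Blood collected after dosing and centrifuged to plasma, which was deproteinized and centrifuged; supernatant concentrations measured by LC/MS/MS.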

Homo sapiens [3] = organism: Homo sapiens; test: Selectivity ratio of Ki for human alpha1B adrenergic receptor to Ki for human alpha1D adrenergic receptor
Procedure, shortened: (§2)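 Membranes from CHO-K1 cells stably expressing human α1A, α1B or α1D receptors (10 µg protein) incubated 60 min at room temperature with 2.5 nmol/L 7-methoxy[3H]-prazosin and 12 compound concentrations in Tris-HCl pH 7.5 buffer with MgCl2, EDTA, 0.5% BSA. Bound counts taken after filtration; nonspecific binding defined with 10 µmol/L phentolamine.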

[4] = Mean residence time in rat at 1 mg/kg, po administered via cassette dosing by LC/MS/MS analysis; assay type: ADME, organism-based; details: in vivo
Procedure, shortened: (§3)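 Fed rats dosed orally at 1 mg/kg as 0.5% methylcellulose suspension by cassette dosing; bioavailability also uses an iv arm of 0.1 mg/kg in DMA/1,3-butanediol (1:1). Plasma obtained from blood by centrifugation, deproteinized, and measured by LC/MS/MS. Values are averages of three rats.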

[5] = Oral bioavailability in rat at 1 mg/kg administered via cassette dosing by LC/MS/MS analysis; assay type: ADME, organism-based; details: in vivo; procedure, shortened: as §3
Rattus norvegicus [6] = test: Reduction of urinary frequency in po dosed Sprague-Dawley rat with cyclophosphamide-induced cystitis assessed as increased voiding intervals administered at voiding intervals less <7.2 mins measured after 5 to 35 mins by cystometrogram; assay type: functional; details: Urine, read-out: MED
Urinary bladder = test: Inhibition of (R)-(-)-phenylephrine hydrochloride-induced contractions in Wistar rat bladder with outlet obstruction treated every 30 minutes post (R)-(-)-phenylephrine hydrochloride challenge; assay type: functional; details: for IC30: 0.5 h
[7] = AUC in rat at 1 mg/kg, po administered via cassette dosing by LC/MS/MS analysis; assay type: ADME, organism-based; details: in vivo; procedure, shortened: as §3
Homo sapiens [8] = organism: Homo sapiens; test: Selectivity ratio of Ki for human alpha1A adrenergic receptor to Ki for human alpha1D adrenergic receptor; procedure, shortened: as §2
[9] = Cmax in rat at 1 mg/kg, po administered via cassette dosing by LC/MS/MS analysis; assay type: ADME, organism-based; set-up: dose 1 mg/kg, route oral; details: in vivo; procedure, shortened: as §3
[10] = Volume of distribution at steady state in rat at 0.1 mg/kg, iv administered via cassette dosing by LC/MS/MS analysis; assay type: ADME, organism-based; details: in vivo, read-out: Vdss; procedure, shortened: as §1
Rattus norvegicus [11] = test: Inhibition of nonvoiding contractions during urinary storage phase in iv dosed Wistar rat with bladder outlet obstruction after 10 mins by cystometrogram; assay type: functional; details: for ED50: read-out: ID50 (the source's name)

Sequence of hERG (KCNH2) (Q12809 whole entry): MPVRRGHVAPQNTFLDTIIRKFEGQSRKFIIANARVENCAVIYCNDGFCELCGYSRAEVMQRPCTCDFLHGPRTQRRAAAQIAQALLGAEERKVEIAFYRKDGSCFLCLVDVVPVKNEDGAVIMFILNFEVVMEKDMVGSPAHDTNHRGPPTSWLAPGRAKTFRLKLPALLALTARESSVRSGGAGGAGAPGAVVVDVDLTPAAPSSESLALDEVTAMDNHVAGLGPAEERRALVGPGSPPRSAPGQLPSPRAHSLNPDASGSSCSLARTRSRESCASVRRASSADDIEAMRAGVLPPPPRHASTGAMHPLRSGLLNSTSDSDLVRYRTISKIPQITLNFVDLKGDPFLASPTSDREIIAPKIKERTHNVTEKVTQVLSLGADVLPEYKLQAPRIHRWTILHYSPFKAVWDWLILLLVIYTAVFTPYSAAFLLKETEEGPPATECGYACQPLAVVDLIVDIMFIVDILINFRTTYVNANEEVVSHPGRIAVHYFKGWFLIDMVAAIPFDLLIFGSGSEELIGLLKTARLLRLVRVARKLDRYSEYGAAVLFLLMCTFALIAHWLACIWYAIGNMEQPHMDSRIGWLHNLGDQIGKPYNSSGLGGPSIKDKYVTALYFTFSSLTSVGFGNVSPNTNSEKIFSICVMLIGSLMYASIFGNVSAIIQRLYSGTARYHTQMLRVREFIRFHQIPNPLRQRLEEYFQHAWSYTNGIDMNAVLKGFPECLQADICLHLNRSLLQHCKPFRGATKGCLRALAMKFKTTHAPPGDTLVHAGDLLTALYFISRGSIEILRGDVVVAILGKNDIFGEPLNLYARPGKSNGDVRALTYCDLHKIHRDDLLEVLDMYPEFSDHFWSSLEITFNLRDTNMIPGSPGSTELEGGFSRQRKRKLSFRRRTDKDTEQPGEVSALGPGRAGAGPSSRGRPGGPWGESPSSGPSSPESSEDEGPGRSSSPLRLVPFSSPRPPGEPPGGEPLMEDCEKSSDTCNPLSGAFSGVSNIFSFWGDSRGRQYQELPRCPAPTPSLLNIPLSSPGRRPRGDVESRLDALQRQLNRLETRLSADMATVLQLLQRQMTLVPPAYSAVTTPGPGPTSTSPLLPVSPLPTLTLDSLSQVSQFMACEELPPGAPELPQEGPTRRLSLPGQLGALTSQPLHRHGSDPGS

SMILES	Ki [1]	inhibition at 5 min, 10 µM (hERG (KCNH2))	also measured
N=c1c(C(N)=O)cc(Br)cn1Cc1ccccc1	160 nM		
N#Cc1cccc(Cn2cc(Cl)cc(C(N)=O)c2=N)c1	10 nM		
N#Cc1ccc(Cn2cc(Cl)cc(C(N)=O)c2=N)cc1Cl	11 nM	74%	
CC(c1cccc(Cl)c1)n1cc(Cl)cc(C(N)=O)c1=N (stereo not drawn)	0.66 nM	48%	
CS(=O)(=O)c1ccc(Cn2cc(Cl)cc(C(N)=O)c2=N)cc1Cl	9.4 nM	13%	
C[C@@H](c1cccc(C#N)c1)n1cc(Cl)cc(C(N)=O)c1=N [(S)-9s]	130 nM	57%	
N=c1c(C(N)=O)cc(Cl)cn1Cc1ccccc1Cl	39 nM		
CC(c1cccc(S(C)(=O)=O)c1)n1cc(Cl)cc(C(N)=O)c1=N (stereo not drawn)	15 nM	19%	
N=c1c(C(N)=O)cccn1Cc1ccccc1	880 nM		
N=c1c(C(N)=O)cc(Cl)cn1Cc1cccc(C(N)=O)c1	26 nM		
CC(C)(C)Cn1cc(Cl)cc(C(N)=O)c1=N	820 nM		
CC(c1cccc(C#N)c1)n1cc(Cl)cc(C(N)=O)c1=N (stereo not drawn)	3.4 nM	32%	
N=c1c(C(N)=O)cc(Cl)cn1Cc1cccc(Cl)c1	2.6 nM	47%	
N=c1c(C(N)=O)cc(Cl)cn1CCc1ccccc1	16 nM		
CS(=O)(=O)c1cccc(Cn2cc(Cl)cc(C(N)=O)c2=N)c1	52 nM		
N=c1c(C(N)=O)cc(Cl)cn1Cc1ccc(Cl)cc1	23 nM		
NC(=O)c1cc(Cl)cn(Cc2ccccc2)c1=O	> 940 nM		

SMILES	Ki [1]	inhibition at 5 min, 10 µM (hERG (KCNH2))	also measured
N#Cc1cc(Cl)cc(Cn2cc(Cl)cc(C(N)=O)c2=N)c1	0.86 nM	71%	
C[C@H](c1cccc(C#N)c1)n1cc(Cl)cc(C(N)=O)c1=N [(R)-9s]	1.6 nM	25%	clearance [2]: 39.2 mL/min/kg; Ratio Ki (Homo sapiens [3]): > 750; MRT [4]: 3.14 h; bioavailability [5]: 86%; minimal effective dose (Rattus norvegicus [6]): 10 µg/kg; inhibition (Urinary bladder): Dose-dependent effect; IC30 (Urinary bladder): 15 nM; AUC [7]: 368 ng·h/mL; Ratio Ki (Homo sapiens [8]): > 1700; Cmax [9]: 142 ng/mL; Vd [10]: 4.68 L/kg; inhibition (Rattus norvegicus [11]): Dose-dependent effect; ED50 (Rattus norvegicus [11]): 4.4 µg/kg
Cc1cccc(Cn2cc(Cl)cc(C(N)=O)c2=N)c1	7.5 nM		
N=c1c(C(N)=O)cc(Cl)cn1Cc1ccco1	160 nM		
COc1cccc(Cn2cc(Cl)cc(C(N)=O)c2=N)c1	8.7 nM		
N=c1c(C(N)=O)cc(Cl)cn1CCCc1ccccc1	54 nM		
CCOc1ccccc1OCCN[C@H](C)Cc1ccc(OC)c(S(N)(=O)=O)c1			Ratio Ki (Homo sapiens [3]): 11; Ratio Ki (Homo sapiens [8]): 0.7
N=c1c(C(N)=O)cc(Cl)cn1-c1ccccc1	> 940 nM		
N=c1c(C(N)=O)cc(Cl)cn1Cc1ccc(C(N)=O)c(Cl)c1	65 nM	10%	
N=c1c(C(N)=O)cc(Cl)cn1Cc1cccnc1	250 nM		
CCNC(=O)c1cc(Cl)cn(Cc2ccccc2)c1=N	> 940 nM		
N=c1c(C(N)=O)cc(Cl)cn1Cc1ccccn1	420 nM		
CN(C)C(=O)c1cc(Cl)cn(Cc2ccccc2)c1=N	> 940 nM		
CS(=O)(=O)c1ccc(Cl)cc1Cn1cc(Cl)cc(C(N)=O)c1=N	1.1 nM	16%	clearance [2]: 39.9 mL/min/kg; Ratio Ki (Homo sapiens [3]): 800; MRT [4]: 4.53 h; bioavailability [5]: 84.5%; minimal effective dose (Rattus norvegicus [6]): 10 µg/kg; inhibition (Urinary bladder): Dose-dependent effect; IC30 (Urinary bladder): 12 nM; AUC [7]: 358 ng·h/mL; Ratio Ki (Homo sapiens [8]): 200; Cmax [9]: 60.2 ng/mL; Vd [10]: 4.43 L/kg; inhibition (Rattus norvegicus [11]): Dose-dependent effect; ED50 (Rattus norvegicus [11]): 1.3 µg/kg
CS(=O)(=O)c1cc(Cl)cc(Cn2cc(Cl)cc(C(N)=O)c2=N)c1	4.8 nM	14%	
N=c1c(C(N)=O)cc(Cl)cn1Cc1cc(Cl)cc(C(N)=O)c1	3.7 nM	13%	clearance [2]: 47.2 mL/min/kg; Ratio Ki (Homo sapiens [3]): > 320; MRT [4]: 2.47 h; bioavailability [5]: 3%; AUC [7]: 10.8 ng·h/mL; Ratio Ki (Homo sapiens [8]): > 730; Cmax [9]: 3.2 ng/mL; Vd [10]: 3.21 L/kg
N#Cc1ccc(Cl)cc1Cn1cc(Cl)cc(C(N)=O)c1=N	8.5 nM	59%	
